In PMC7993274 (Clinical and Translational Science, 2020):

How the values were obtained:
[1] = background statement, no reference given; cited from earlier work
[2] = Clinical laboratory parameters, vital signs, ECG and overall safety; assay type: in vivo, human
Procedure, shortened: (§1)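 Double-blind, placebo-controlled study in healthy men and nonchildbearing women aged 18–55 y. The SAD period gave one fasted oral dose; the MAD period gave fed dosing q.d. for 10 days, plus a separate b.i.d. cohort. TEAEs, serious AEs and discontinuation AEs were monitored ≥28 days after the last dose. Vital signs, physical exam, 12-lead ECG, hematology, clinical chemistry and urinalysis were also recorded. Data summarized descriptively.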

[3] = system: MRP2; conditions: cited from earlier work
[4] = Urinary PK, MAD period day 10; assay type: in vivo, human; conditions: day 10, across all doses
Procedure, shortened: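 During the MAD period, urine was collected on day −1 (0–24 h) and day 10 (0–12 h and 12–24 h), with LLOQ 1 ng/mL. Renal clearance and unchanged drug recovered in urine were summarized descriptively as geometric mean (CV), by dose group and for the Japanese 400 mg q.d. cohort.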

[5] = Treatment-emergent adverse events, SAD period; assay type: in vivo, human
Procedure, shortened: as §1

## Cn1cc(-c2cn3nccc3c(-c3cnn([C@]4(CC#N)C[C@@H](C#N)C4)c3)n2)cn1 [PF‐06826647]
[1]
  pKa: < 1.7
[2]; SAD 1,600 mg (placebo: 6% decrease)
  increase in median platelet count from baseline: 28%
[2]; SAD and MAD treatment groups
  changes in lipid parameters (LDL, HDL, total cholesterol): small, and similar to those observed in the placebo group
[2]; all TEAEs
  intensity of TEAEs: mild in intensity
[2]; assessment period
  lymphocyte counts: No clinically meaningful changes
  neutrophil counts: No clinically meaningful changes
[2]; either treatment period
  events of acne or aphthous ulcers: No events of acne or aphthous ulcers were reported
[2]; human, in vivo
  serum cystatin C, serum creatinine‐based and cystatin C‐based eGFR: No clinically meaningful changes
  vital signs, ECG parameters, physical examination: No clinically significant findings
[2]; participants receiving PF‐06826647
  platelet counts: remained within the normal range
[2]; single ≤ 1,600 mg, multiple ≤ 1,200 mg q.d., 200 mg b.i.d., 10‐day dosing
  tolerability: well‐tolerated
[2]; some participants, isolated timepoints
  serum creatinine increase from baseline: up to 0.3 mg/dL
[2]; whole study, three participants
  participants with gastrointestinal AEs: 4%
[3]
  inhibition of transporter protein MRP2: minimal inhibition
[4]
  dose recovered unchanged in urine: < 1.5%
[5]; SAD 3 mg (n = 6)
  AEs: 0 n
  AEs leading to study drug dose reduction or interruption: 0 n
  Participants with AEs: 0 n (%)
  Participants with TEAEs: Alanine aminotransferase increased: 0 n (%)
  Participants with TEAEs: Aspartate aminotransferase increased: 0 n (%)
  Participants with TEAEs: Edema: 0 n (%)
  Participants with TEAEs: Face edema: 0 n (%)
  Participants with TEAEs: Gastrointestinal disorders (SOC): 0 n (%)
  Participants with TEAEs: General disorders and administration site conditions (SOC): 0 n (%)
  Participants with TEAEs: Headache: 0 n (%)
  Participants with TEAEs: Injury, poisoning, and procedural complications (SOC): 0 n (%)
  Participants with TEAEs: Investigations (SOC): 0 n (%)
  Participants with TEAEs: Nausea: 0 n (%)
  Participants with TEAEs: Nervous system disorders (SOC): 0 n (%)
  Participants with TEAEs: Periorbital hematoma: 0 n (%)
  Participants with TEAEs: Periorbital hemorrhage: 0 n (%)
  Participants with TEAEs: Peripheral swelling: 0 n (%)
  Participants with TEAEs: Pruritus: 0 n (%)
  Participants with TEAEs: Rash: 0 n (%)
  Participants with TEAEs: Skin and subcutaneous tissue disorders (SOC): 0 n (%)
  Participants with TEAEs: Urticaria: 0 n (%)
  SAEs: 0 n
  Severe AEs: 0 n
[5]; SAD 10 mg (n = 6)
  AEs: 0 n
  AEs leading to study drug dose reduction or interruption: 0 n
  Participants with AEs: 0 n (%)
  Participants with TEAEs: Alanine aminotransferase increased: 0 n (%)
  Participants with TEAEs: Aspartate aminotransferase increased: 0 n (%)
  Participants with TEAEs: Edema: 0 n (%)
  Participants with TEAEs: Face edema: 0 n (%)
  Participants with TEAEs: Gastrointestinal disorders (SOC): 0 n (%)
  Participants with TEAEs: General disorders and administration site conditions (SOC): 0 n (%)
  Participants with TEAEs: Headache: 0 n (%)
  Participants with TEAEs: Injury, poisoning, and procedural complications (SOC): 0 n (%)
  Participants with TEAEs: Investigations (SOC): 0 n (%)
  Participants with TEAEs: Nausea: 0 n (%)
  Participants with TEAEs: Nervous system disorders (SOC): 0 n (%)
  Participants with TEAEs: Periorbital hematoma: 0 n (%)
  Participants with TEAEs: Periorbital hemorrhage: 0 n (%)
  Participants with TEAEs: Peripheral swelling: 0 n (%)
  Participants with TEAEs: Pruritus: 0 n (%)
  Participants with TEAEs: Rash: 0 n (%)
  Participants with TEAEs: Skin and subcutaneous tissue disorders (SOC): 0 n (%)
  Participants with TEAEs: Urticaria: 0 n (%)
  SAEs: 0 n
  Severe AEs: 0 n
[5]; SAD 30 mg (n = 8)
  AEs: 0 n
  AEs leading to study drug dose reduction or interruption: 0 n
  Participants with AEs: 0 n (%)
  Participants with TEAEs: Alanine aminotransferase increased: 0 n (%)
  Participants with TEAEs: Aspartate aminotransferase increased: 0 n (%)
  Participants with TEAEs: Edema: 0 n (%)
  Participants with TEAEs: Face edema: 0 n (%)
  Participants with TEAEs: Gastrointestinal disorders (SOC): 0 n (%)
  Participants with TEAEs: General disorders and administration site conditions (SOC): 0 n (%)
  Participants with TEAEs: Headache: 0 n (%)
  Participants with TEAEs: Injury, poisoning, and procedural complications (SOC): 0 n (%)
  Participants with TEAEs: Investigations (SOC): 0 n (%)
  Participants with TEAEs: Nausea: 0 n (%)
  Participants with TEAEs: Nervous system disorders (SOC): 0 n (%)
  Participants with TEAEs: Periorbital hematoma: 0 n (%)
